Key:
Canis familiaris [1] = experiment: Compound was evaluated for mean increase in food intake in dogs after oral administration at a dose 3 mg/kg; type: functional, Canis lupus familiaris
Canis familiaris [2] = experiment: Compound was evaluated for mean reduction in food intake in three dogs at a dose 3 mg/kg orally for 3 weeks at 2 hour after dosing for the first 3 days; type: functional, Canis lupus familiaris; conditions: route oral
Outline: (§1)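 Chronic regime: three beagle dogs on a daily 4-h meat feeding period were given a daily oral dose for 3 weeks. Food intake was measured 2 h after dosing. The mean % reduction versus control intake was compared between the first 3 and the last 3 days of the test.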

Canis familiaris [3] = species on record: Canis familiaris; experiment: Compound was evaluated for oral ED50 for appetite suppression in dogs.; type: functional; conditions: Canis lupus familiaris
Outline: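 ED50 for the 1-h food intake effect: five pairs of trained beagle dogs were randomly allocated to oral 5, 10, 15 or 20 mg/kg or to an undosed placebo pair. Treatments ran on successive days in a Latin Square design, and food was weighed 1 h into the feeding period.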

Canis familiaris [4] = experiment: Compound was evaluated for mean increase in food intake in dogs at 1 hour after oral administration at a dose 10 mg/kg; type: functional, Canis lupus familiaris
Outline: (§2)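 Mature beagle dogs were trained to a daily 4-h feeding period with free access to meat. Groups of three received oral drug in soft gelatin capsules 1 h before feeding, and controls received empty capsules. All dogs got placebo on days 1–2, then drug or placebo on days 3–5. Leftover food was weighed at 1 and 2 h. Per-dog % change was taken against the days 1–2 mean, then averaged over days 3–5 and per group.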

Rattus norvegicus [5] = species on record: Rattus norvegicus; experiment: Compound was found to have no effect on the release or uptake of dopamine at in rat brain synaptosomes; Inactive; type: functional
Canis familiaris [6] = experiment: Compound was evaluated for mean reduction in food intake in dogs at a dose 15 mg/kg at 2 hour after dosing for the last 3 days; type: functional, Canis lupus familiaris; outline: as §1
Rattus norvegicus [7] = species on record: Rattus norvegicus; experiment: Compound was found to have no effect on the release or uptake of noradrenaline at in rat brain synaptosomes; Inactive; type: functional
Rattus norvegicus [8] = species on record: Rattus norvegicus; experiment: Compound was found to have no effect on the release or uptake of serotonin at in rat brain synaptosomes; Inactive; type: functional
Canis familiaris [9] = experiment: Compound was evaluated for mean reduction in food intake in dogs at a dose 15 mg/kg at 2 hour after dosing for the first 3 days; type: functional, Canis lupus familiaris; outline: as §1
Canis familiaris [10] = experiment: Compound was evaluated for mean reduction in food intake in dogs at 1 hour after dosing; type: functional, Canis lupus familiaris; outline: as §2
Canis familiaris [11] = experiment: Compound was evaluated for mean reduction in food in take in dogs at 2 hour after dosing; type: functional, Canis lupus familiaris; outline: as §2

CCN(CC)C(C)C(=O)c1ccccc1.Cl (configuration not stated) [DIETHYLPROPION HYDROCHLORIDE]
Increase (Canis familiaris [1]): 5%
Reduction (Canis familiaris [2]): 86%
ED50 (Canis familiaris [3]): 2 mg/kg

Cl.c1ccc(COC[C@@H]2COCCN2)cc1
Increase (Canis familiaris [4]): 13%

Cl.c1ccc(COC[C@H]2COCCN2)cc1
IC50 (Rattus norvegicus [5]): > 10 µM
Reduction (Canis familiaris [6]): 56%
IC50 (Rattus norvegicus [7]): > 10 µM
ED50 (Canis familiaris [3]): 12 mg/kg
IC50 (Rattus norvegicus [8]): > 10 µM
Reduction (Canis familiaris [9]): 53%
Reduction (Canis familiaris [10]): 51%
Reduction (Canis familiaris [11]): 47%

— ChEMBL document CHEMBL1123318, “(S)-3-[(benzyloxy)methyl]morpholine hydrochloride: a nonstimulant appetite suppressant without conventional neurotransmitter releasing properties” (J Med Chem, 1986)
